Tests used:
[1] = target: T1, Alpha-2A adrenergic receptor (Homo sapiens) (UniProt P08913); test: Antagonist activity at human adrenergic alpha2A receptor expressed in CHO cells assessed as inhibition of adrenaline-induced [35S]GTPgammaS binding after 30 mins by scintillation counting; type: functional, cell-based
T1 sequence (whole entry): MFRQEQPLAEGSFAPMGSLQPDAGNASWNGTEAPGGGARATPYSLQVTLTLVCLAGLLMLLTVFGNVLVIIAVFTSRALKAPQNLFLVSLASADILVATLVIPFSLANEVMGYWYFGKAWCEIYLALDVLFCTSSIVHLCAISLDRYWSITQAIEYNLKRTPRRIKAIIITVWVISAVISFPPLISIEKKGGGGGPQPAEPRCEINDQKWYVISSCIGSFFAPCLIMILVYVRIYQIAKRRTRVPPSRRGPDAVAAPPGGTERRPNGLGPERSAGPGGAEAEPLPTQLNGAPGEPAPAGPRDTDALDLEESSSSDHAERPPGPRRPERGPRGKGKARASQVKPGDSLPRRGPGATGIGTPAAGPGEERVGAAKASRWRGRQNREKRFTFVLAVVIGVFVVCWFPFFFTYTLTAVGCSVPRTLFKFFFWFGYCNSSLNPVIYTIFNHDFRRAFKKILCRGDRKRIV
Outline: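 Inhibition of adrenaline-stimulated [35S]GTPγS binding in CHO cells expressing human α2A receptors. Compounds were also run alone to check for any stimulation of [35S]GTPγS binding. Antagonist potency is reported as pKB, taken as the potency that inhibits 50% of adrenaline-induced binding.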

[2] = target: T2, Alpha-1B adrenergic receptor (Homo sapiens, UniProt P35368); test: Displacement of [3H]-prazosin from human adrenergic alpha-1b receptor expressed in CHO cells after 120 mins by liquid scintillation counting; type: cell-based
T2 sequence (P35368 whole entry): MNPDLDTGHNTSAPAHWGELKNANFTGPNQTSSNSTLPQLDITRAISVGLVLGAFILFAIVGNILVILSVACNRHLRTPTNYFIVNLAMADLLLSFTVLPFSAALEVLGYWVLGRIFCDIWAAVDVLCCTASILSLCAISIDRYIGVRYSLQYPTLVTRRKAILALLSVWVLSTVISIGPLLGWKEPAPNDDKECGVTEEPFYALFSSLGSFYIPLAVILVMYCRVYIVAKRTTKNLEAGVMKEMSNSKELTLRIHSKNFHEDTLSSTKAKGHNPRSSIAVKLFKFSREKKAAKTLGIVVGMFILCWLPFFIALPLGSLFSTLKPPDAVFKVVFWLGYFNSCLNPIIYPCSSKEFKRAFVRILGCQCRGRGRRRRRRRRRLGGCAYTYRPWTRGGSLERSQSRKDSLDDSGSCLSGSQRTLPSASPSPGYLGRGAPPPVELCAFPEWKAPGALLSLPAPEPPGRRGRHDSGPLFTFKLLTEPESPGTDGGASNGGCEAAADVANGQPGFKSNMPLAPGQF
Outline: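 Competition binding at human α1b receptors stably expressed in CHO cells. Affinity values are means ± SEM of at least two experiments, each in duplicate.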

[3] = target: T3, Alpha-2A adrenergic receptor (Homo sapiens, UniProt P08913); test: Displacement of [3H]-RX821002 from human adrenergic alpha2A receptor expressed in rat C6 cells after 120 mins by liquid scintillation counting; type: cell-based
T3 sequence (P08913 whole entry): T1 sequence (whole entry)
Outline: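 Competition binding at human α2A receptors expressed in C6 glial cells. Affinity values are means ± SEM of at least two experiments, each in duplicate.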

[4] = target: T4, Alpha-2B adrenergic receptor (Homo sapiens, UniProt P18089); test: Displacement of [3H]-RX821002 from human adrenergic alpha2B receptor expressed in rat C6 cells after 120 mins by liquid scintillation counting; type: cell-based
T4 sequence (P18089 whole entry): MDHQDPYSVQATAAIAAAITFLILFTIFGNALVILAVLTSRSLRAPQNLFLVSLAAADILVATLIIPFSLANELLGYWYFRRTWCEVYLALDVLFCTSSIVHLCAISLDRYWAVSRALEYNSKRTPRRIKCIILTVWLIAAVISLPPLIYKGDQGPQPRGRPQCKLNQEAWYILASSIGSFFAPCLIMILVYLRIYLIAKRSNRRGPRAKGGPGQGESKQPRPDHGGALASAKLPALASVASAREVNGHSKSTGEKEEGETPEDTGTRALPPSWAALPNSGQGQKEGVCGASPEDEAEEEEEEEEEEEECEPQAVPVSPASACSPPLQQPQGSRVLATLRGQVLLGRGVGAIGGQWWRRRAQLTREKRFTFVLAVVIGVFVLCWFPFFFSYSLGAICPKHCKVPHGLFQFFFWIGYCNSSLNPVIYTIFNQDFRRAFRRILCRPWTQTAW

[5] = target: T5, Alpha-2C adrenergic receptor (Homo sapiens, UniProt P18825); test: Displacement of [3H]-RX821002 from human adrenergic Alpha-2C receptor expressed in rat C6 cells after 120 mins by liquid scintillation counting; type: cell-based
T5 sequence (P18825 whole entry): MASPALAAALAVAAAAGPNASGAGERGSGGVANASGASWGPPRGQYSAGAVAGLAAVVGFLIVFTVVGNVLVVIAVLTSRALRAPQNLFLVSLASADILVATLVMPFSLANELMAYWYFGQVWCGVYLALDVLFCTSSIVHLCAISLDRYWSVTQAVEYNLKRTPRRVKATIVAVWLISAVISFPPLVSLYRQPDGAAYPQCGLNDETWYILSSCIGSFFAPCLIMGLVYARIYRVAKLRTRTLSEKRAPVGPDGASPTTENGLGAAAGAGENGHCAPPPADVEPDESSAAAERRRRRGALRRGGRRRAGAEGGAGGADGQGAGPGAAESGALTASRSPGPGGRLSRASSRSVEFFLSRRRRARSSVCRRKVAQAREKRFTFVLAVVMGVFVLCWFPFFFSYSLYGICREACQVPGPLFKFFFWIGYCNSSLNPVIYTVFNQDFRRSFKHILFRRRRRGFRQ

[6] = test system: Mus musculus; test: Antihypothermic activity in ip dosed NMRI mouse assessed as inhibition of guanabenz-induced hypothermia administered 5 mins before guanabenz challenge measured after 25 mins; type: functional
Outline: (§1)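 Mice got the compound by intraperitoneal injection or oral gavage before guanabenz challenge, and reversal of guanabenz-induced hypothermia was scored. Five animals were tested per dose. ED50 is the dose giving an inhibitory effect in 50% of guanabenz-treated animals, with 95% confidence limits.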

[7] = test system: Mus musculus; test: Antihypothermic activity in po dosed NMRI mouse assessed as inhibition of guanabenz-induced hypothermia administered 35 mins before guanabenz challenge measured after 25 mins; type: functional; outline: as §1
[8] = test system: Mus musculus; test: Ratio of ED50 for santihypothermic activity in po dosed NMRI mouse to ED50 for antihypothermic activity in ip dosed NMRI mouse; type: functional
Outline: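 Guanabenz-induced hypothermia in mice, five animals per dose. ED50 (the dose inhibiting hypothermia in 50% of guanabenz-treated animals) was obtained after oral gavage and after intraperitoneal injection, and the ratio po/ip was then calculated.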

[9] = test system: Mus musculus; test: Increase of normetanephrine level in NMRI mouse cortex at 0.16 to 10 mg/kg, ip after 1 hr microwave irradiation; type: functional; settings: dose mg/kg 0.16-10; route intraperitoneal
Outline: (§2)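 Single intraperitoneal dose; mice were killed by head-focused microwave irradiation 1 h later. Frontal cortex normetanephrine, an extracellular noradrenaline metabolite, was measured and expressed as increase relative to control animals, giving dose-response data across 0.16 to 10 mg/kg.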

[10] = test system: Rattus norvegicus; test: Cardiotoxicity in pithed Sprague-Dawley rat assessed as increase of diastolic pressure at > 0.63 ug/kg, iv; type: toxicity, organism-based; settings: in vivo, 0.00063 mg/kg
[11] = test system: Rattus norvegicus; test: Cardiotoxicity in pithed Sprague-Dawley rat assessed as increase of diastolic pressure at 2.5 ug/kg, iv in presence of prazosin; type: toxicity, organism-based; settings: in vivo, 0.0025 mg/kg
[12] = test system: Rattus norvegicus; test: Cardiotoxicity in pithed Sprague-Dawley rat assessed as increase of diastolic pressure at 2.5 ug/kg, iv in presence of rauwolscine; type: toxicity, organism-based; settings: in vivo, 0.0025 mg/kg
[13] = test system: Rattus norvegicus; test: Cardiotoxicity in anesthetized Sprague-Dawley rat assessed as increase of diastolic pressure at up to 0.16 ug/kg, iv; type: toxicity, organism-based; settings: in vivo, 0.00016 mg/kg
[14] = test system: Rattus norvegicus; test: Cardiotoxicity in anesthetized Sprague-Dawley rat assessed as increase of diastolic pressure at 10 ug/kg, iv; type: toxicity, organism-based; settings: in vivo, 0.01 mg/kg
[15] = test system: Mus musculus; test: Increase of normetanephrine level in NMRI mouse cortex at 10 mg/kg, ip after 1 hr microwave irradiation; type: functional; settings: route intraperitoneal; outline: as §2
[16] = test system: Mus musculus; test: Increase of normetanephrine level in ip dosed NMRI mouse cortex after 1 hr microwave irradiation; type: functional, organism-based; outline: as §2
[17] = Mus musculus, NMRI, ip, read-out: ED50
[18] = Mus musculus, NMRI, po, read-out: ED50

Structure (SMILES)	pKb [1]	Ki [2]	Ki [3]	Ki [4]	Ki [5]	ED50 [6, 17]	ED50 [7, 18]	Ratio ED50 [8]	ED50 [6]	ED50 [7]	Activity [9]	Activity [10]	Activity [11]	Activity [12]	Activity [13]	Activity [14]	Activity [15]	Activity [16]
CC[C@H]1c2ccccc2[C@H]2C[C@]21c1c[nH]cn1 (relative stereo)	8.91	40.7 nM	0.513 nM	1.62 nM	1.26 nM	0.03 mg/kg	0.04 mg/kg	1.3										
CCC[C@H]1c2ccccc2[C@H]2C[C@]21c1c[nH]cn1 (relative stereo)	8.7	8.91 nM	0.851 nM	2.29 nM	1.48 nM	0.1 mg/kg	0.12 mg/kg	1.2										
c1ccc2c(c1)C[C@]1(c3cnc[nH]3)C[C@H]21 (stereo in doubt; (+)-1)		3.55 nM	0.0794 nM	0.275 nM	0.263 nM			3.5	0.02 mg/kg	0.07 mg/kg	3096%	Toxic	Toxic	Non-toxic	Non-toxic	26 mmHg		
CCO[C@H]1c2ccccc2[C@H]2C[C@]21c1c[nH]cn1 (relative stereo)	8.36	39.8 nM	3.31 nM	9.77 nM	10.2 nM	0.16 mg/kg	0.03 mg/kg	0.2										
CNCCCN1c2ccccc2CCc2ccccc21 [DESIPRAMINE]																	223%	
C[C@]12CC1(c1c[nH]cn1)Cc1ccccc12 (single isomer, unassigned)	8.66	39.8 nM	0.447 nM	0.912 nM	2.82 nM	0.06 mg/kg	0.66 mg/kg	11										
CCC[C@H]1[C@@H]2c3ccccc3C[C@]12c1c[nH]cn1	9.24	3.55 nM	0.407 nM	0.347 nM	0.437 nM	0.1 mg/kg	0.33 mg/kg	3.3										
CC1(C)C2c3ccccc3C[C@@]21c1c[nH]cn1 (single isomer, unassigned)	8.97	178 nM	1.07 nM	1.15 nM	1.17 nM	0.07 mg/kg	0.47 mg/kg	6.7										
CCC1(c2c[nH]cn2)Cc2ccc(F)cc2C1 (stereo not given) [FIPAMEZOLE]	7.84	2090 nM	7.24 nM	6.76 nM	13.8 nM	0.47 mg/kg	1.87 mg/kg	4									247%	
c1ccc2c(c1)C[C@]1(c3c[nH]cn3)C[C@H]21 (stereo in doubt; (+)-1)	9.64																	Dose-dependent effect
CCCO[C@H]1c2ccccc2[C@H]2C[C@]21c1c[nH]cn1 (relative stereo)	8.16					0.29 mg/kg	0.12 mg/kg	0.4										
CCC1(c2c[nH]cn2)Cc2ccccc2C1 [ATIPAMEZOLE]	8.05					0.19 mg/kg	1.95 mg/kg	10.3									258%	
C[C@H]1[C@@H]2c3ccccc3C[C@]12c1c[nH]cn1	9.67	33.1 nM	0.174 nM	0.204 nM	0.295 nM	0.06 mg/kg	0.19 mg/kg	3.2										
